Screening data deposited in PubChem BioAssay by The Scripps Research Institute Molecular Screening Center.
Hits are enriched below; roughly 1.7% of the tested compounds scored in any of these assays.
PP1 inh = PP1-alpha (human) inhibition in PP5 counter-screen. purified PP1alpha, OMFP fluorescence. inhibition, % at 6.7 µM. actives 0.9% (n = 320,000);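 active = inhibition above the mean inhibition of all tested compounds plus 3 SD, computed separately for each screening campaign, cut at about 15% in these data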
ZTA counter = counter-screen for EBNA-1 inhibitors: inhibitors of Epstein-Barr virus ZTA; P03206; ZTA-DNA binding, fluorescence polarization; inhibition, % at 11 µM; actives 0.15% (n = 320,000); in the data active = inhibition above about 33%
Target sequence (P03206 whole entry, looked up): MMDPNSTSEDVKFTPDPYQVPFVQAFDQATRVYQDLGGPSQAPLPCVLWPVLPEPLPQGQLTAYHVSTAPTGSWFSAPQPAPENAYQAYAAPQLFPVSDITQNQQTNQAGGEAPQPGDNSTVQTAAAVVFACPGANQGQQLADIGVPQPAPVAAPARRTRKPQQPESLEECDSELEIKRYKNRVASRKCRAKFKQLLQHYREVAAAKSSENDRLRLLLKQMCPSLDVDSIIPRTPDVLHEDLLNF
HCV core dimer = blocks dimerization of HCV core protein; TR-FRET GST/Flag-core106 dimerization, 1536-well; inhibition, % at 5 µM; actives 0.33% (n = 300,000); AID 1899;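 active = inhibition above the mean of all tested compounds plus 3 SD, set per screening campaign, cut at about 45% in these data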
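Material: Tagged HCV core106 pair (GST and Flag) | Amount: GST-core106 13.5 nM, Flag-core106 17 nM | Medium: KF-containing HEPES buffer, pH 7.45, DTT, CHAPS, BSA | Reagent: Eu donor and XL665 acceptor anti-tag antibodies | Schedule: 4 h at 22.5 °C | Technique: Time-resolved FRET, ex 340 nm, em 617 and 671 nm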
PP5 inh = blocks human protein phosphatase 5 activity | P53041 | purified PP5c, OMFP substrate fluorescence | inhibition, % at 6.7 µM | actives 0.18% (n = 320,000) | AID 1987;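 active = inhibition above the campaign's mean inhibition across all tested compounds plus 3 SD, cut at about 9.5% in these data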;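 also: 0% = DMSO only and 100% = 100 µM cantharidin control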
Target sequence (P53041 whole entry, looked up): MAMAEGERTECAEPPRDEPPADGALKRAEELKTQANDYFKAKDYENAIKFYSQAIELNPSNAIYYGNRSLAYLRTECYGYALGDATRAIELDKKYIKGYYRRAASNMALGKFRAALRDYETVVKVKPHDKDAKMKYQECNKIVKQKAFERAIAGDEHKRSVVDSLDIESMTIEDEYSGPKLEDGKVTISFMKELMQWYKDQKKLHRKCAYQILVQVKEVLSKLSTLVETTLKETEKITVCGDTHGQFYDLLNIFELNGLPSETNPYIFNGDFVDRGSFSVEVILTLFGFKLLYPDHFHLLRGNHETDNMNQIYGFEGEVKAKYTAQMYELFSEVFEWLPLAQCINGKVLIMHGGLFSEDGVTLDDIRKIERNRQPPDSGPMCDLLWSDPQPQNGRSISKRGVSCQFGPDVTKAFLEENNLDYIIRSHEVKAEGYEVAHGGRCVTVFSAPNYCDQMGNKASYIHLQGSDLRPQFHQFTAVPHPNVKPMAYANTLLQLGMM
EBNA-1 inh = blocks EBNA-1 binding to DNA; EBNA-1 DNA binding, fluorescence polarization; inhibition, % at 14.8 µM; actives 0.34% (n = 300,000); AID 1950; in the data active = inhibition above about 28%
EBNA-1 inh conf = EBNA-1 (EBV) inhibition, confirmation. shares compounds with EBNA-1 inh. Recombinant EBNA-1 DBD, Cy5-DNA fluorescence polarization. inhibition, % at 14.8 µM. actives 35% (n = 830);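 active = mean inhibition across replicates above a set limit taken from the earlier primary screen, cut at about 28% in these data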;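 also: plate controls were EBNA-1 protein with DMSO for no effect and wells lacking EBNA-1 for full effect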
ZTA counter trip = blocks Epstein-Barr virus ZTA in triplicate, EBNA-1 counter-screen; 830 tested, under 10 active; shares compounds with EBNA-1 inh; Zta-ZRE DNA binding, Cy5 fluorescence polarization; inhibition, % at 11.1 µM;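 active = mean inhibition over triplicates above a set limit taken from the primary EBNA-1 screen, cut at about 37% in these data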;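 also: purified full length Zta protein with Cy5 labeled ZRE DNA probe; 0% = Zta with DMSO and 100% = wells lacking Zta protein; inhibitors lower polarization by freeing the labeled DNA probe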
PP5 inh confirm = confirmation of human PP5 phosphatase inhibitors; shares compounds with PP5 inh; AID 2331; actives 22% (n = 460); Purified PP5, fluorogenic phosphatase substrate, fluorescence; inhibition, % at 6.7 µM; in the data active = inhibition above about 9.5%
PP1 counter 3x = PP1 phosphatase inhibition, counter-screen for PP5 inhibitors; shares compounds with PP5 inh; PP1 enzyme, fluorescent phosphatase substrate; inhibition, % at 6.7 µM; actives 4% (n = 460); in the data active = inhibition above about 16%
PP1 inh confirm = confirmation of human PP1 phosphatase inhibitors; shares compounds with PP1 inh; purified PP1alpha, OMFP substrate fluorescence; inhibition, % at 6.7 µM; actives 52% (n = 1,900);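 active = mean PP1 inhibition above a set limit taken from the earlier primary screen, cut at about 15% in these data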
PP5 counter = counter-screen for PP1 inhibitors: human PP5 phosphatase inhibition; shares compounds with PP1 inh; purified PP5c, OMFP fluorescence; inhibition, % at 6.7 µM; actives 4% (n = 1,900); AID 2360;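 active = mean PP5 inhibition over triplicate wells above about 9.5% taken from the earlier PP1 screen, limit read from the data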
* marks the source's active call; other numbers are inactive results; · = no result shown.

SMILES | PP1 inh | ZTA counter | HCV core dimer | PP5 inh | EBNA-1 inh | EBNA-1 inh conf | ZTA counter trip | PP1 inh confirm | PP5 counter | others
COc1ccc(OCC(=O)N(Cc2ccc(C)o2)C2CCS(=O)(=O)C2)cc1 (stereo not given) | -2 | -14 | -3 | 2 | -20 | · | · | · | ·
O=c1c(C(c2ccccc2)c2c(O)sc3ccccc3c2=O)c(O)sc2ccccc12 | 25* | 23 | 19 | 3 | 60* | 38* | 39* | 31* | 1
O=C(N/N=C/c1cccc([N+](=O)[O-])c1)c1cc(-c2ccc3c(c2)OCO3)n[nH]1 | 20* | -2 | -1 | 0 | 62* | 23 | 12 | 25* | -3
CCOC(=O)c1sc(N2C(=O)C(O)=C(C(=O)c3ccc(C)o3)C2c2cccc([N+](=O)[O-])c2)nc1C (stereo not given) | 35* | 23 | 22 | 3 | 33* | 17 | -20 | 21* | -2
CC(=O)c1ccc(NC(=O)CCS(=O)(=O)c2ccc3c(c2)n(C)c(=O)c(=O)n3C)cc1 | -5 | 1 | -6 | -1 | -9 | · | · | · | ·
COc1ccccc1NS(=O)(=O)c1cccc(-n2c(O)c(C=Nc3ccccc3C(=O)O)c3ccccc3c2=O)c1 | 23* | 10 | 26 | 4 | 36* | 21 | 6 | 12 | 1
COc1cccc(NC(=O)C2C3C=CC(O3)C2C(=O)O)c1 (stereo not given) | 5 | -14 | 3 | 24* | 4 | · | · | · | · | PP5 inh confirm=2;PP1 counter 3x=18*
O=C(Nc1ccc(N2CCN(Cc3ccccc3)CC2)cc1)c1ccccc1[N+](=O)[O-] | -4 | 0 | -2 | 6 | 2 | · | · | · | ·
COc1cc(Cl)c(C)cc1NC(=O)c1cc(S(=O)(=O)N(C)C)ccc1N1CCCC1 | 1 | 4 | 15 | 1 | 11 | · | · | · | ·
Cc1ccc(S(=O)(=O)N(CC(=O)N2CCN(c3ccc(F)cc3)CC2)C2CCCCC2)cc1 | 0 | -10 | 8 | 10* | 0 | · | · | · | · | PP5 inh confirm=-4;PP1 counter 3x=-3
O=C(O)C1C2C=CC(O2)C1C(=O)Nc1ccc2c(c1)OCCO2 (stereo not given) | 7 | -8 | -3 | 15* | -1 | · | · | · | · | PP5 inh confirm=1;PP1 counter 3x=10
Cc1cccc(NC(=O)CN2C(=O)N/C(=C\c3ccc(N4CCOCC4)cc3)C2=O)c1 | 20* | 12 | 27 | 0 | 34* | 11 | 10 | 25* | -4
C/C=C\C(=O)Nc1cccc(C2=NOC3(C2)C[C@H](C(N)=O)N(C(=O)Cc2ccc([N+](=O)[O-])cc2)C3)c1 (stereo not given in full) | 2 | -13 | -15 | 2 | -7 | · | · | · | ·
Cc1ccc(NC(=S)NNc2ccc(C(=O)O)cc2[N+](=O)[O-])cc1C | -5 | 3 | -11 | 3 | -1 | · | · | · | ·
COc1ccc(NC(=O)C2C3C=CC(O3)C2C(=O)O)cc1 (stereo not given) | -1 | 10 | 11 | 7 | 7 | · | · | · | ·
CCC1Cc2c(nc(N)c3c(N)nc(N4CCOCC4)c(C#N)c23)O1 (stereo not given) | -2 | 7 | -3 | 1 | -1 | · | · | · | ·
COc1ccc(N2CCN(CC(=O)Nc3nc(C)cs3)CC2)cc1 | -5 | -11 | -18 | 3 | -6 | · | · | · | ·
CC(/C=C1\SC(=S)N(c2ccc(C(=O)O)cc2)C1=O)=C\c1ccccc1 | 44* | 26 | 17 | 1 | 36* | -4 | 23 | 31* | -4
COCC(C)n1c(-c2ccc3c(c2)NC(=O)CO3)csc1=Nc1ccc(OC(F)F)cc1 (stereo not given) | 3 | -17 | 1 | 12* | 0 | · | · | · | · | PP5 inh confirm=2;PP1 counter 3x=3
Cc1csc(=O)n1CCC(=O)OCC(=O)c1ccc(Br)cc1 | -2 | -4 | -7 | -1 | -9 | · | · | · | ·
COc1ccc(/C=C2/SC(=O)N(CC(O)Cn3c4ccccc4c4ccccc43)C2=O)cc1 (stereo not given) | 2 | 13 | 19 | -2 | -6 | · | · | · | ·
Cc1ccc(C(=O)COC(=O)CNC(=O)CN2C(=O)c3ccccc3C2=O)cc1 | -4 | 4 | 5 | 0 | 33* | 28* | -4 | · | ·
CCCC(=O)N/C(N)=N/c1nc(C)c2cc(C)ccc2n1 | 10 | -2 | 1 | -1 | -2 | · | · | · | ·
O=C(Nc1ccc2oc(-c3cccnc3)nc2c1)c1ccc2c(c1)OCCO2 | 30* | 4 | 21 | 4 | 41* | 0 | 13 | 14 | -5
O=C(CSc1nc2ccc(NC(=O)CSc3nnnn3-c3ccccc3)cc2s1)Nc1ccccc1 | 20* | -3 | 26 | 3 | 49* | 61* | 0 | 26* | -2
SMILES | PP1 inh | ZTA counter | HCV core dimer | PP5 inh | EBNA-1 inh | EBNA-1 inh conf | ZTA counter trip | PP1 inh confirm | PP5 counter | others
Cc1ccc(C)c(NC(=O)Cn2nc(-c3ccccc3)nc2-c2ccccc2)c1 | 20* | 11 | 1 | 1 | 50* | 24 | -1 | 24* | -6
CC(=O)Nc1ccc2[nH]c3ccccc3c2c1 | -3 | 0 | -9 | 2 | -2 | · | · | · | ·
Cc1ccc(S(=O)(=O)N2CCC(=O)N(CCO)CC2)cc1 | 5 | 7 | 3 | 0 | 11 | · | · | · | ·
Cn1c(=O)n(C)c2cc(/C=C3/NC(=O)N(Cc4ccccc4)C3=O)ccc21 | -3 | -7 | -2 | 4 | 134* | 113* | 1 | · | ·
COc1cc(Cn2c(N)c(C#N)c3nc4ccccc4nc32)cc(OC)c1 | 18* | -7 | 3 | 6 | 92* | 25 | -3 | 8 | 6
N=C1/C(=C\c2ccc(-c3cccc(C(=O)O)c3)o2)C(=O)N=C2SC=C(c3ccccc3)N12 | 45* | -8 | 25 | 1 | 32* | 36* | 19 | 32* | -2
O=S(=O)(Nc1nc2ccccc2nc1Nc1cccc(S(=O)(=O)N2CCCCC2)c1)c1ccccc1 | 25* | 4 | 22 | 9.8* | 37* | 4 | -2 | 20* | 4
Cc1cccc(N2C(=O)C(Oc3ccc(Cl)cc3Cl)C2C=O)c1C (stereo not given) | 7 | 11 | 4 | 1 | 20 | · | · | · | ·
CC1CCC2(CC1)NC(=O)N(CC(=O)Nc1cccc(C#N)c1)C2=O (stereo not given) | -4 | -3 | · | 1 | · | · | · | · | ·
O=C(NCCC1CCCCN1S(=O)(=O)c1ccc(F)cc1)C(=O)Nc1ccccc1 (stereo not given) | -2 | 5 | 6 | 0 | -1 | · | · | · | ·
O=C(O)CN(Cc1ccccc1)S(=O)(=O)c1ccc(F)cc1 | -2 | 0 | 8 | 1 | 0 | · | · | · | ·
